FN deposit inh: fibronectin deposition inhibition; AH1F fibroblasts, Alexa488-fibronectin deposition fluorescence, overnight; inhibition, % at 12.6 µM; actives 0.086% (n = 350,000); AID 743247;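 active = mean inhibition across replicates of 30% or more, regardless of how many single replicates reach that level; inconclusive = mean under 30% yet at least half of replicates reach 30%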
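test system = AH1F fibroblasts assembling fluorescent fibronectin matrix | quantity = 10000 AH1F cells per well | buffer or medium = DMEM plus 2% serum, read in PBS | doses = single dose, pinned | incubation = 1 h cell attachment, overnight exposure to compound and label | detection = fluorescence at 485 nm excitation, 525 nm emission | read-out basis = inhibition from reduced deposited-fibronectin fluorescence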
PDI inh: blocks human protein disulfide isomerase activity. PDI insulin aggregation turbidity, A650, 90 min. inhibition, % at 10 µM. actives 0.052% (n = 350,000). AID 588391;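 active = mean inhibition across replicates of 30% or more, whatever share of single replicates reach that level; inconclusive = mean inhibition below 30% while every single replicate reaches 30%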
ERp5 block: ERp5 (human) disulfide isomerase inhibition | inhibition, % at 9.99 µM | AID 651711 | actives 0.05% (n = 350,000) | ERp5 insulin aggregation, absorbance 650 nm, 90 min;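 active = mean replicate inhibition above about 25%, with every replicate also reaching it, limit read from the data, passing the limit was not always enough; inconclusive = only one of those two criteria met; inactive = neither criterion met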
Target sequence (Q15084 whole entry, looked up): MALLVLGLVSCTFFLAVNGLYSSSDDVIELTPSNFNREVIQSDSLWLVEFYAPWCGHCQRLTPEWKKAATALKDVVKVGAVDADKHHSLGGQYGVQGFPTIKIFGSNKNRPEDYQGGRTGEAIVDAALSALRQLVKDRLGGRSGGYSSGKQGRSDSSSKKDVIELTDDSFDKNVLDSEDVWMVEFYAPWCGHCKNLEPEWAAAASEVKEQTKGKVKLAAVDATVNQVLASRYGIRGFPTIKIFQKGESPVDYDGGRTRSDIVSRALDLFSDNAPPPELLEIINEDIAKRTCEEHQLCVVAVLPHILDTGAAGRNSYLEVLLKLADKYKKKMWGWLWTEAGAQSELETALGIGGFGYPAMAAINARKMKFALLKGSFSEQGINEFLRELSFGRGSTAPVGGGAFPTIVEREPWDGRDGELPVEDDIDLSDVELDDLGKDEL
ARNT TACC3 PPI: disrupts binding between human ARNT and TACC3; actives 0.66% (n = 390,000); AID 623870; inhibition, % at 9.99 µM; AlphaScreen His-ARNT PAS-B/GST-TACC3 binding, luminescence; TACC3 fragment carries E629A point mutation; Q9Y6A5;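 active = mean inhibition of replicates at least 50% and at least half of replicates each reaching 50%; inconclusive = half or more replicates reach 50% but mean below 50%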
FGF22 binding: shifts melting point of recombinant human FGF22 | Q9HCT0 | recombinant FGF22 thermal shift, SYPRO orange fluorescence; percent of sucrose octasulfate shift, DMSO zero | activity (Tm shift, normalised), % at 9.99 µM | actives 1.5% (n = 340,000) | AID 651658;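 active = mean Tm shift, scaled 0 neutral to 100 positive control, at about 1.3% or above, every replicate too, limit read from the data; inconclusive = no clear call, values can overlap the other calls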
Target sequence (Q9HCT0 whole entry, looked up): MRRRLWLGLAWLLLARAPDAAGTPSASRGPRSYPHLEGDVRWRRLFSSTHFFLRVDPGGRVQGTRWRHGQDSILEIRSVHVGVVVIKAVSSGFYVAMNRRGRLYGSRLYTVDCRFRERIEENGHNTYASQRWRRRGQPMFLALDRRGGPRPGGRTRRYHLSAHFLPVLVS
AF4-AF9 inh: blocks AF4 peptide binding to human AF9 | inhibition, % at 10 µM | actives 0.47% (n = 350,000) | AlphaScreen, biotin-AF4 peptide binding to FLAG-AF9;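 active = every replicate reaching a set inhibition limit, whatever the replicate mean, cut at about 25% in these data; inconclusive = mean inhibition reaches that limit but some replicates miss it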
Of the large screens only hits and unclear results are named; the others gave an inactive call. In the library only some 2.1% were active in any assay of this set; here they are far more common.

O=C(CCN=C1NS(=O)(=O)c2ccccc21)OCC(=O)c1ccccc1Cl	none (no result: FN deposit inh, ARNT TACC3 PPI)
C[C@@H]1CCCCO[C@@H](CN(C)S(=O)(=O)c2ccccc2)[C@@H](C)CN([C@H](C)CO)C(=O)c2cc(NC(=O)CCC(F)(F)F)ccc2O1	FGF22 binding 15 (no result: FN deposit inh, PDI inh)
CCCCCOc1ccc(Br)cc1CSC(=N)N	FGF22 binding 43.7
COc1ccc(CNC(=S)Nc2ccc3nc(N4CCN(C)CC4)cc(C)c3c2)cc1	AF4-AF9 inh 25.7
C[C@@H]1CN([C@@H](C)CO)C(=O)Cc2cc(NC(=O)c3ccncc3)ccc2O[C@H]1CN(C)Cc1ccccc1	none (no result: FN deposit inh, PDI inh)
CC(=O)N1C(=O)N(C(C)=O)C2C1N(C)C(=O)N2C(C)=O (centres undefined)	FGF22 binding 43.3
C[C@H]1CN([C@@H](C)CO)C(=O)c2cccc(NC(=O)NC3CCCCC3)c2O[C@@H]1CN(C)Cc1ccc(C(=O)O)cc1	none (no result: FN deposit inh, PDI inh)
C[C@@H]1CN([C@@H](C)CO)C(=O)c2cccc(NC(=O)c3ccc(-c4nccs4)cc3)c2O[C@H]1CN(C)C(=O)Nc1ccc(C(F)(F)F)cc1	none (no result: PDI inh)
COc1ccc(C2c3ccc(O)cc3Oc3ncn(CCCO)c(=N)c32)cc1 (centres undefined)	PDI inh 44
C=CCNC(=O)Nc1ccc(Cl)cn1	FGF22 binding 43.0
NC1=CC(=O)C(=O)c2ccccc21	ARNT TACC3 PPI 18
COc1ccc2c(c1OC)C(=O)N1N=C(c3ccc(F)cc3)CC21 (centres undefined)	FGF22 binding 44
Cn1c(C(=O)N2CCN(c3ccc([N+](=O)[O-])cc3)CC2)cc2c(=O)[nH]c3ccccc3c21	FGF22 binding 44
C[C@@H]1CN([C@@H](C)CO)C(=O)c2cc(-c3cccc(C(=O)N(C)C)c3)cnc2O[C@H]1CN(C)S(=O)(=O)c1cccc(F)c1	none (no result: FN deposit inh, PDI inh)
CCCn1nc(C(=O)OCC(=O)Nc2cccc(OC)c2)c2ccccc2c1=O	FGF22 binding 43
COc1ccc(S(=O)(=O)Nc2ccc3c(c2)C(=O)N([C@@H](C)CO)C[C@@H](C)[C@H](CN(C)Cc2ccc4c(c2)OCO4)OCCCC[C@H](C)O3)cc1	FGF22 binding 1.3 (no result: PDI inh)
CC1(c2ccc([N+](=O)[O-])cc2)NC(=O)N(CC(=O)Nc2ccc(N3CCCCC3)cc2)C1=O (centres undefined)	none
CCCC(O)C#Cc1cnc2c(c1)C(=O)N([C@H](C)CO)C[C@H](C)[C@H](CN(C)Cc1cccc(C)c1)O2 (some centres undefined)	none (no result: PDI inh)
O=S(=O)(c1ccccc1)N1CC2(C1)[C@H](c1ccccc1)[C@@H](CO)N2CC1CCOCC1	none (no result: PDI inh, ARNT TACC3 PPI)
O=C(CSc1ccccn1)N1CCN(c2ccccc2)CC1	none (no result: FN deposit inh)
COc1ccc(C(=O)N2c3cc4c(cc3C(C)=CC2(C)C)OCO4)cc1	AF4-AF9 inh 32 (no result: ERp5 block, FGF22 binding)
CCN(CC)CCNC(=O)c1ccc(Sc2ccc(Cl)cc2)c(NC(C)=O)c1	FGF22 binding 45
O=C(N[C@@H](Cc1ccc(O)cc1)C(=O)O)C(c1ccccc1)c1ccccc1	none
CC(C)CCN1CCN(CC(c2ccccc2)c2ccccc2)CC1CCO (centres undefined)	FGF22 binding 43 (no result: FN deposit inh)
Cn1nc(C(C)(C)C)cc1C(=O)NNC(=O)c1cccc(Cl)c1	AF4-AF9 inh 40
C#CCOCCOCCOCCNc1nc(N2CCOCC2)nc(N2CCN(C(=O)[C@H](CCCCN)n3cc([C@@H](N)C(C)CC)nn3)CC2)n1 (some centres undefined)	none
CN1CCCCCC1=Nc1ccc([N+](=O)[O-])cc1	none (no result: FGF22 binding)
Cn1ncc2c(Nc3ccc(Br)cc3)nc(Nc3ccc(Br)cc3)nc21	none
C=CCn1c(NCCO)nc2sc3c(c2c1=O)CCC3	FN deposit inh 36.9
O=S(=O)(Cc1ccccc1)N1CCCCN2[C@H](CO)[C@@H](c3ccc(-c4ccccc4)cc3)[C@@H]2C1	none (no result: FN deposit inh, PDI inh)
CCOc1ccc(NC(=S)NC23CC4CC(CC(C4)C2)C3)cc1	none
CC(C)CC#Cc1cnc2c(c1)C(=O)N([C@@H](C)CO)C[C@@H](C)[C@@H](CN(C)C(=O)CN1CCOCC1)O2	none (no result: PDI inh)
N/C(=N\C(=S)Nc1ccccc1)c1ccccc1	AF4-AF9 inh 43
c1ccc(Oc2ncnc3ccccc23)cc1	FGF22 binding 43
c1ccc(-c2noc(CCC3CCCC3)n2)cc1	none
Cc1noc(C)c1NC(=O)N(C)C[C@@H]1Oc2c(NC(=O)C3CC3)cccc2C(=O)N([C@@H](C)CO)C[C@@H]1C	none (no result: FN deposit inh, PDI inh)
C[C@@H]1CN([C@H](C)CO)S(=O)(=O)c2ccc(C3=CCCC3)cc2O[C@@H]1CN(C)C(=O)c1ccccc1	none (no result: FN deposit inh, PDI inh)
COc1ccc(NC(=O)N2CCN(C(=O)Nc3ccc(OC)cc3)CC2)cc1	none (no result: ARNT TACC3 PPI)
COc1ccc(CCNc2nc(=S)[nH]c3cc(OC)c(OC)cc23)cc1OC	ARNT TACC3 PPI 55.6, FGF22 binding 43.5
O=C(CN1CCc2ccccc2C1)Nc1ccc(F)cc1F	FGF22 binding 44
CC(=O)N(C)C[C@H]1Oc2cc(C#CCN(C)C)ccc2S(=O)(=O)N([C@H](C)CO)C[C@@H]1C	none (no result: PDI inh)
CN(C)CCN(C)Cc1ccccc1Sc1cccc2ccccc12	AF4-AF9 inh 36 (no result: ARNT TACC3 PPI)
C[C@H](CO)N1C[C@H](C)[C@@H](CN(C)S(=O)(=O)c2ccc(Cl)cc2)Oc2ccc(NS(=O)(=O)c3cn(C)cn3)cc2CC1=O	none (no result: PDI inh, ARNT TACC3 PPI)
